Measurements as given in ChEMBL document CHEMBL5325390, “1,2,4-Triazole-3-thione analogues with an arylakyl group at position 4 as metallo-β-lactamase inhibitors” (Bioorg Med Chem, 2022).

Legend:
Escherichia coli = experiment: Synergistic antimicrobial activity against blaNDM-1-producing multidrug-resistant Escherichia coli SI-004M clinical isolate assessed as meropenem MIC at 32 ug/ml by CLSI based microdilution method (reference value: 64 ug/ml); type: functional; conditions: dose 32 µg/ml
[1] = target: Metallo-beta-lactamase type 2 (Bacteria, UniProt C7C422); experiment: Binding affinity to NDM1 (unknown origin) expressed in Escherichia coli BL21(DE3) assessed as inhibition constant by measuring rate of substrate hydrolysis by UV-Vis spectrophotometric analysis; conditions: read-out: Ki
Outline: (§1)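 Purified MBL (1–70 nM) with 150 µM imipenem or meropenem as reporter substrate, 50 mM HEPES pH 7.5, 30 °C. Hydrolysis followed by absorbance at 300 nm without and with inhibitor (0.5 µM–1 mM). Ki from the slope of v0/vi vs [I] under a competitive model, or from Dixon plots varying inhibitor and substrate. […] Triplicate, mean ± SD.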

Klebsiella pneumoniae [2] = experiment: Antimicrobial synergistic activity against blaVIM-1-producing multidrug-resistant Klebsiella pneumoniae 7023 clinical isolate assessed as meropenem MIC at 32 ug/ml by CLSI based broth microdilution method (reference value: 16 ug/ml); type: functional; conditions: dose 32 µg/ml
[3] = Binding affinity to IMP1 (unknown origin) expressed in Escherichia coli BL21(DE3) assessed as inhibition constant by measuring rate of substrate hydrolysis by UV-Vis spectrophotometric analysis; conditions: read-out: Ki; outline: as §1
Klebsiella pneumoniae [4] = experiment: Antimicrobial synergistic activity against blaVIM-4-producing multidrug-resistant Klebsiella pneumoniae VA416/02 clinical isolate assessed as meropenem MIC at 32 ug/ml by CLSI based broth microdilution method (reference value: 16 ug/ml); type: functional; conditions: dose 32 µg/ml
[5] = Binding affinity to VIM-4 (unknown origin) expressed in Escherichia coli BL21(DE3) assessed as inhibition constant by measuring rate of substrate hydrolysis by UV-Vis spectrophotometric analysis; outline: as §1
Beta-lactamase VIM-1 = Beta-lactamase VIM-1 (Bacteria, UniProt Q8GDC1); experiment: Binding affinity to VIM-1 (unknown origin) expressed in Escherichia coli BL21(DE3) assessed as inhibition constant by measuring rate of substrate hydrolysis by UV-Vis spectrophotometric analysis; outline: as §1
Klebsiella pneumoniae [6] = experiment: Synergistic antimicrobial activity against blaVIM-4-producing multidrug-resistant Klebsiella pneumoniae VA416/02 clinical isolate assessed as fractional inhibitory concentration index in presence of meropenem by checkerboard assay; type: functional
[7] = Binding affinity to VIM-2 (unknown origin) expressed in Escherichia coli BL21(DE3) assessed as inhibition constant by measuring rate of substrate hydrolysis by UV-Vis spectrophotometric analysis; outline: as §1
[8] = test system: metallo-β-lactamase VIM-4 (Pseudomonas aeruginosa); experiment: Inhibition of VIM-4 (unknown origin) expressed in Escherichia coli BL21(DE3) assessed as substrate hydrolysis at 200 uM by UV-Vis spectrophotometric analysis relative to control
[9] = target: Metallo-beta-lactamase type 2 (Bacteria) (UniProt C7C422); experiment: Inhibition of NDM1 (unknown origin) expressed in Escherichia coli BL21(DE3) assessed as substrate hydrolysis at 100 uM by UV-Vis spectrophotometric analysis relative to control
Outline: (§2)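 Single-point screen at 100 or 200 µM inhibitor against purified MBL (1–70 nM) with 150 µM imipenem or meropenem reporter substrate, 50 mM HEPES pH 7.5, 30 °C. Initial hydrolysis rate read by absorbance at 300 nm and compared with the uninhibited reaction. Triplicate.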

[10] = target: Metallo-beta-lactamase type 2 (Bacteria) (UniProt C7C422); experiment: Inhibition of NDM1 (unknown origin) expressed in Escherichia coli BL21(DE3) assessed as substrate hydrolysis at 200 uM by UV-Vis spectrophotometric analysis relative to control; outline: as §2
[11] = test system: metallo-β-lactamase IMP-1 (Pseudomonas aeruginosa); experiment: Inhibition of IMP1 (unknown origin) expressed in Escherichia coli BL21(DE3) assessed as substrate hydrolysis at 200 uM by UV-Vis spectrophotometric analysis relative to control
[12] = test system: metallo-β-lactamase VIM-2 (Pseudomonas aeruginosa); experiment: Inhibition of VIM-2 (unknown origin) expressed in Escherichia coli BL21(DE3) assessed as substrate hydrolysis at 100 uM by UV-Vis spectrophotometric analysis relative to control
[13] = test system: metallo-β-lactamase VIM-2 (Pseudomonas aeruginosa); experiment: Inhibition of VIM-2 (unknown origin) expressed in Escherichia coli BL21(DE3) assessed as substrate hydrolysis at 200 uM by UV-Vis spectrophotometric analysis relative to control
[14] = target: Beta-lactamase VIM-1 (Bacteria) (UniProt Q8GDC1); experiment: Inhibition of VIM-1 (unknown origin) expressed in Escherichia coli BL21(DE3) assessed as substrate hydrolysis at 200 uM by UV-Vis spectrophotometric analysis relative to control; outline: as §2
[15] = test system: metallo-β-lactamase VIM-4 (Pseudomonas aeruginosa); experiment: Inhibition of VIM-4 (unknown origin) expressed in Escherichia coli BL21(DE3) assessed as substrate hydrolysis at 100 uM by UV-Vis spectrophotometric analysis relative to control
[16] = target: Beta-lactamase VIM-1 (Bacteria) (UniProt Q8GDC1); experiment: Inhibition of VIM-1 (unknown origin) expressed in Escherichia coli BL21(DE3) assessed as substrate hydrolysis at 100 uM by UV-Vis spectrophotometric analysis relative to control; outline: as §2
[17] = test system: metallo-β-lactamase IMP-1 (Pseudomonas aeruginosa); experiment: Inhibition of IMP1 (unknown origin) expressed in Escherichia coli BL21(DE3) assessed as substrate hydrolysis at 100 uM by UV-Vis spectrophotometric analysis relative to control
[18] = target: T1, Angiotensin-converting enzyme (Oryctolagus cuniculus) (UniProt P12822); conditions: Lung, dose 100.0 nM
T1 sequence (whole entry): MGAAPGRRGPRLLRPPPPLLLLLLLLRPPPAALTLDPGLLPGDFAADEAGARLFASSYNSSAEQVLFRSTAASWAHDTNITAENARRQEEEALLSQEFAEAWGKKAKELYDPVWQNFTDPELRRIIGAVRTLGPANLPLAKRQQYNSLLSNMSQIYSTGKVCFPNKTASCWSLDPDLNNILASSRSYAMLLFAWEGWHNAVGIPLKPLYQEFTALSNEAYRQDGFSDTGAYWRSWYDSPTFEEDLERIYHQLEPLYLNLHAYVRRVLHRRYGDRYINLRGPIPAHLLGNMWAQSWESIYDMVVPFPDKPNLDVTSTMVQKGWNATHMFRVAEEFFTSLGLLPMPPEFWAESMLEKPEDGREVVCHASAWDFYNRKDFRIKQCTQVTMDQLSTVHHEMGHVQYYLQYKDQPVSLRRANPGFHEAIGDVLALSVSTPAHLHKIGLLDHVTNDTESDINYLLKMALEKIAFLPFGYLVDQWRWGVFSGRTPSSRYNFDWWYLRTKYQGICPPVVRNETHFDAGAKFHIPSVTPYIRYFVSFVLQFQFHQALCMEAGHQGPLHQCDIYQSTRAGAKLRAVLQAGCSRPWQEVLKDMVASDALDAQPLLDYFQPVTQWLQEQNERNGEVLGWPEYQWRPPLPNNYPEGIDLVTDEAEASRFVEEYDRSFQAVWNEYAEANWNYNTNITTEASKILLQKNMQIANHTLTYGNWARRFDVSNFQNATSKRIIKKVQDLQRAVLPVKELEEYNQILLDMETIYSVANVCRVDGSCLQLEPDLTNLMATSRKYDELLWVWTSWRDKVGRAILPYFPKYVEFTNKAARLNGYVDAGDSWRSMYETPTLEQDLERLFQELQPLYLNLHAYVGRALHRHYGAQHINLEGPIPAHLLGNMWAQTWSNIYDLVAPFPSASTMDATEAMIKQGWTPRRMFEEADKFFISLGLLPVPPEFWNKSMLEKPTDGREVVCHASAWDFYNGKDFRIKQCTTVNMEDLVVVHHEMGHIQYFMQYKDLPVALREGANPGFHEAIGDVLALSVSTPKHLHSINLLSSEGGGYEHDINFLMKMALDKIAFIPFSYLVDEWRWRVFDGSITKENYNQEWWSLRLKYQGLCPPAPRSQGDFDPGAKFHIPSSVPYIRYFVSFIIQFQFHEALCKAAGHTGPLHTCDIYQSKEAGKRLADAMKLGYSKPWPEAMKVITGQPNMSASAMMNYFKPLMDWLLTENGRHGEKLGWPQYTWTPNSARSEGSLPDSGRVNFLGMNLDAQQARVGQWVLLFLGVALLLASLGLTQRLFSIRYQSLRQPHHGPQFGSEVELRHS

[19] = test system: metallo-β-lactamase L1 (Stenotrophomonas maltophilia); experiment: Inhibition of L1 (unknown origin) expressed in Escherichia coli BL21(DE3) assessed as substrate hydrolysis at 100 uM by UV-Vis spectrophotometric analysis relative to control
[20] = target: T2, Angiotensin-converting enzyme (Oryctolagus cuniculus, UniProt P12822); experiment: Binding affinity to rabbit lung angiotensin-converting enzyme assessed as inhibition constant
T2 sequence (P12822 whole entry): T1 sequence (whole entry)

[21] = target: T1, Angiotensin-converting enzyme (Oryctolagus cuniculus); experiment: Inhibition of rabbit lung angiotensin-converting enzyme at 100 uM using Abz-Gly-Phe-(NO2)-Pro as substrate by fluorescence based microplate reader analysis relative to control; type: tissue-based
Outline: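 Rabbit lung ACE, 1.5 mU per well, in 150 mM Tris, 750 mM NaCl, pH 8.3, with Abz-Gly-Phe(NO2)-Pro substrate. Blank-corrected fluorescence of released Abz-Gly-OH (ex 316, em 413 nm) followed up to 90 min. Test compounds at 100 µM; captopril control at 100 nM. Inhibition % = 100 − (vi/v0 × 100).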

HeLa = experiment: Cytotoxicity against human HeLa cells assessed as induction of cell lysis upto 250 uM measured for 72 hrs by realtime-glo MT assay; type: toxicity, cell-based
Outline: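 HeLa cells at 1,500 cells/well exposed to compound up to 250 µM for up to 72 h. Viability read by RealTime-Glo MT luminescent assay. Triplicate.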

Sequence of Metallo-beta-lactamase type 2 (Bacteria) (C7C422 whole entry): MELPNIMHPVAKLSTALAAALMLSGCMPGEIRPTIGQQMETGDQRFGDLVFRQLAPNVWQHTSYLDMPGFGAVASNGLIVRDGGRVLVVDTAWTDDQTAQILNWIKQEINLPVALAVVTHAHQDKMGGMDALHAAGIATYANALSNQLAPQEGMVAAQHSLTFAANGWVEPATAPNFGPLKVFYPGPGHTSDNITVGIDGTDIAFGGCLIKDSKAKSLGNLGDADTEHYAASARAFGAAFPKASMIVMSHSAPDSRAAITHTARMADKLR
Sequence of Metallo-beta-lactamase type 2 (C7C422 whole entry): as above

| SMILES | MIC (Escherichia coli) [µg/mL] | Ki [1] [nM] | MIC (Klebsiella pneumoniae [2]) [µg/mL] | Ki [3] [nM] | MIC (Klebsiella pneumoniae [4]) [µg/mL] | Ki [5] [nM] | Ki (Beta-lactamase VIM-1) [nM] | FIC (Klebsiella pneumoniae [6]) | Ki [7] [nM] | inhibition [8] [%] | inhibition [9] [%] | inhibition [10] [%] | inhibition [11] [%] | inhibition [12] [%] | inhibition [13] [%] | inhibition [14] [%] | inhibition [15] [%] | inhibition [16] [%] | inhibition [17] [%] | Ki [20] [nM] | further results |
| --- | --- | --- | --- | --- | --- | --- | --- | --- | --- | --- | --- | --- | --- | --- | --- | --- | --- | --- | --- | --- | --- |
| Oc1ccc(CCn2c(-c3cccc(-c4ccccc4)c3)n[nH]c2=S)cc1O | 32 | 17400 | 16 | 9200 | 2 | 680 | 1300 | 0.48 | 1700 |  |  |  |  |  |  |  |  |  |  |  |  |
| S=c1[nH]nc(-c2cc3ccccc3[nH]2)n1-c1ccc(OCc2ccccc2)cc1 |  |  |  |  |  |  |  |  |  | < 50 | < 30 | < 50 | < 50 | < 30 | < 50 | < 50 | < 30 | < 30 | < 30 |  |  |
| C[C@H](CS)C(=O)N1CCC[C@H]1C(=O)O |  |  |  |  |  |  |  |  |  |  |  |  |  |  |  |  |  |  |  |  | inhibition [18]: 96% |
| S=c1[nH]nc(-c2ccccc2)n1CCCc1ccccc1 | 64 |  | 2 | 14000 | 2 | 900 | 560 | 0.25 | 740 |  | < 30 |  |  |  |  |  |  |  |  | 30000 | inhibition [19]: < 30%; inhibition [21]: 50% |
| Oc1ccc(CCn2c(-c3cccc(-c4ccccc4)c3)n[nH]c2=S)c(O)c1 | 32 | 14300 | 2 |  | 4 | 820 | 410 |  | 1300 |  |  |  | < 50 |  |  |  |  |  | < 30 | 55000 | inhibition [21]: 35%; Activity (HeLa): Non-Toxic |
| S=c1[nH]nc(Cc2ccccc2)n1CCc1ccccc1 |  |  |  |  |  |  |  |  |  | < 50 | < 30 | < 50 | < 50 | < 30 | < 50 | < 50 | < 30 | < 30 | < 30 |  |  |
